Most compounds without a hit are left out; they make up all but 3.5% or so of the library.
RGS4 inh: human RGS4 inhibition; 0.45% of 310,000 active; HEK293 M3R/RGS4 inducible, Fluo-4 calcium flux; active compounds read high; triggered by carbachol at its EC20; B-score at 10 µM; P49798;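 active = B-score, a plate-corrected calcium signal, over three deviations above library mean, with baseline fluorescence within five deviations of library mean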;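 note: RGS4 expression induced by doxycycline in cells with stable M3 receptor; B-score is computed from the integrated fluorescence ratio over baseline after carbachol; higher B-score means a larger calcium signal and so more RGS4 inhibition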
Target sequence (P49798 whole entry, looked up): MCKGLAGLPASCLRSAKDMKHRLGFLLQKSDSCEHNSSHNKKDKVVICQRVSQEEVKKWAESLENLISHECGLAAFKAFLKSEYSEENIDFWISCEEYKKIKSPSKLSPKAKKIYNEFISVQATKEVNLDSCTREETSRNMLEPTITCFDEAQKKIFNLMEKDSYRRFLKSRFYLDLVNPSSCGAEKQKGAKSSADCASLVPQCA
MrgX1 antag: blocks BAM8-22 activation of human MrgX1 receptor; Q96LB2; MRGX1-HEK293 calcium flux, Fluo-4, BAM8-22 antagonism; active compounds read low; B-score at 10 µM; 1.3% of 310,000 active; AID 588676;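 active = calcium-response B-score plate-corrected more than 3 library SD below zero, starting fluorescence within 5 deviations, no agonist response on first addition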;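 note: peak minus trough fluorescence over baseline after final BAM8-22 challenge near maximal dose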
Target sequence (Q96LB2 whole entry, looked up): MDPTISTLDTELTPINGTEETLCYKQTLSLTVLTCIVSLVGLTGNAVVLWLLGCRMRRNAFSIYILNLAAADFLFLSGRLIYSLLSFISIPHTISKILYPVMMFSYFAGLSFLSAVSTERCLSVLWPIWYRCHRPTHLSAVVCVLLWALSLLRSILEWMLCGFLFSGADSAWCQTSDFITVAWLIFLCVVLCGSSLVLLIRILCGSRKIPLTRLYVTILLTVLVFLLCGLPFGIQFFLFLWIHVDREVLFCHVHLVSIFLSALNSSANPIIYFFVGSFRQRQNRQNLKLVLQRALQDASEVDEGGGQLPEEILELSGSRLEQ
RGS4 act: RGS4 potentiation or activation. HEK293 M3R/inducible RGS4, carbachol calcium flux Fluo4; active compounds read low. B-score at 10 µM. 0.92% of 310,000 active. AID 463111;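 active = B-score of the integrated calcium signal more than 4 SD below the library mean, with starting fluorescence not abnormally high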;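 note: negative B-score means reduced calcium response which marks RGS4 activation or potentiation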
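Assay system: HEK293 FlpIn-TREx cells, stable M3R, doxycycline-inducible RGS4 / Probe or stimulus: carbachol, ECmax concentration / Times: overnight RGS4 induction, 30 min dye load 37 °C, 20 min compound RT / Signal: kinetic calcium fluorescence imaging with Fluo4-AM dye, 2 µM / Measure: Agonist-evoked peak-minus-minimum fluorescence over baseline, integrated ratio, B score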
MrgX1 allo act: human MrgX1 positive allosteric modulation, primary screen. MrgX1-HEK293, Fluo-4 calcium flux, FDSS; active compounds read high. 0.63% of 310,000 active. B-score at 10 µM;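 active = plate-corrected calcium response at least 3 library SD above typical, normal starting fluorescence, not activating the receptor alone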;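 note: compound read alongside a low EC10 to EC30 dose of BAM8-22 agonist; peak minus trough fluorescence over baseline measured at the second addition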
MrgX1 agonist: human MrgX1 receptor agonism, primary screen; MrgX1-HEK293 cells, Fluo-4 calcium fluorescence, agonist mode; active compounds read high; 0.44% of 310,000 active; B-score at 10 µM;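 active = calcium response B-score plate-corrected fluorescence ratio at least 3 library SD, with starting fluorescence B-score inside 5 SD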
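Test system: HEK293 cells stably expressing human MrgX1 receptor; Input: fifteen thousand cells per well; Dosing: compound delivered in addition one of three; Schedule: overnight seeding, then 1 h dark dye loading; Technique: Fluo-4 NW calcium fluorescence; Measure: B-scored fluorescence response ratio; Controls: positive and negative controls per plate.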
RGS4 inh valid: validation of RGS4 inhibitors; shares compounds with RGS4 inh; HEK293 M3R/RGS4, carbachol calcium Fluo-4 fluorescence; carbachol added at its EC20; 0 = buffer wells, 100 = carbachol control; calcium response, % at 10 µM; 65% of 1,700 active;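 active = duplicate-averaged calcium response above the buffer-only control mean plus 5 SD of those controls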;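 note: integrated fluorescence ratio F max minus min over baseline F0; higher response in RGS4-induced cells means RGS4 inhibition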
M3R Ca ctr: non-induced cell nonspecific activity of RGS4 inhibitors. shares compounds with RGS4 inh. 20% of 1,900 active. HEK293 M3R non-induced, carbachol calcium Fluo-4; submaximal (EC20) carbachol stimulus; buffer wells 0%, carbachol control wells 100%. activity (percent), % at 10 µM; call rule not given here;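 note: RGS4 induction absent so cells express M3R without RGS4; higher means more calcium signal and flags a non-specific hit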
M3R basal Ca ctr: second counter-screen for RGS4 inhibitors: non-induced cells without carbachol | 22% of 1,900 active | HEK293 M3R/RGS4 non-induced, Fluo-4 calcium, no carbachol; normalised: buffer wells 0%, carbachol wells 100% | calcium response (agonist-mode artifact), % at 10 µM | shares compounds with RGS4 inh;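 active = duplicate-averaged calcium rise in uninduced cells above buffer wells' mean plus 5 SD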
Starred values were filed as active, the others as inactive; i = inactive; · = no result shown.

SMILES	RGS4 inh	MrgX1 antag	RGS4 act	MrgX1 allo act	MrgX1 agonist	RGS4 inh valid	M3R Ca ctr	M3R basal Ca ctr
Nc1ccc(C(=O)c2cccs2)cc1[N+](=O)[O-]	i	i	i	i	i	·	·	·
CCn1c(SCC(=O)OC2CCCCC2)nc2ccccc2c1=O	5.48*	i	i	i	i	14.0%*	i	i
CCc1cc2c(=O)[nH]c(N3CCCC3)nc2s1	i	i	i	i	i	·	·	·
CC(C)CC(=O)NC(=S)Nc1ccc(S(=O)(=O)Nc2nccs2)cc1	i	i	i	i	i	·	·	·
CCCC(=O)N(C1CC(C)C(C#N)(C#N)C1(C#N)C#N)N(C)C (stereo not given)	7.68*	i	i	i	i	29.5%*	i	22.5%*
O=C1NC(c2ccc(-c3ccccc3[N+](=O)[O-])o2)C(C(=O)c2ccccc2)C(O)(C(F)(F)F)N1 (stereo not given)	i	i	i	i	i	i	i	i
Cn1c(=O)c(C(=O)N2CCc3ccccc32)cc2cccnc21	i	i	i	i	i	·	·	·
Cc1cccc(OCC(=O)NC2CCCC2)c1	i	i	i	i	i	·	·	·
CCOC(=O)[C@@H]1[C@H]2COc3ccccc3[C@H]2N2C(=O)N(c3ccc(Cl)cc3)C(=O)[C@]12C	i	i	i	i	i	i	i	i
COc1ccc(C(=O)Nc2cccc3cccnc23)cc1OC	4.9*	i	i	i	i	i	i	i
CC1(C)C2CCC(C2)C1(C)NC(=O)CN1CCCC1 (stereo not given)	i	i	i	i	i	·	·	·
CCOC(=O)[C@@H]1[C@H]2COc3ccccc3[C@H]2N2C(=O)N(c3ccccc3)C(=O)[C@]12C	i	i	i	i	i	i	i	i
Oc1c(Cl)cc(Cl)cc1C=Nc1ccc(N2CCOCC2)cc1	4.98*	i	i	i	i	i	i	93.0%*
CC(=O)/C=C/n1c(=S)oc2ccccc21	10.1*	i	i	i	i	21.0%*	i	7.0%*
CC(=O)Nc1ccc(NC(=O)c2cc(=O)c3cc(C)c(C)cc3o2)cc1	i	i	i	i	i	·	·	·
Cc1ccc(SCc2[nH]nc3c2C2(C(=O)Nc4ccc(F)cc42)C(C#N)=C(N)O3)cc1 (stereo not given)	i	i	i	i	i	·	i	i
CCOC(=O)C1CCN(CC(=O)c2c(C)n(C)c3ccc(OC)cc23)CC1	4.92*	i	i	i	i	13.0%*	i	i
Cc1cc(C)n2nc(C)c(-c3ccccc3)c2n1	i	i	i	i	i	·	·	·
Cc1ccc(/C=C2/NC(=O)N(Cc3ccc(Br)cc3)C2=O)o1	i	i	i	i	i	i	i	21.5%*
C=CCN1C=C2C(=O)C(C)(OC(=O)c3ccco3)C(=O)C(C=C)=C2C=C1C1CC1 (stereo not given)	i	i	i	i	i	·	·	·
O=C1c2cccc3c([N+](=O)[O-])ccc(c23)C(=O)N1CCc1ccccn1	i	i	i	i	i	·	·	·
CCOCC(=O)Nc1ccc(S(=O)(=O)Nc2nccs2)cc1	i	i	i	i	i	·	·	·
Cc1noc(NS(=O)(=O)c2ccc(N/C=C\C(=O)c3ccc(Br)cc3)cc2)c1C	6.7*	i	i	i	i	14.0%*	i	i
CN1C(=O)/C(=C\c2ccncc2)SC1=Nc1ccccc1	6.32*	i	i	i	i	40.0%*	55.5%*	i
O=C(NCC1OCCCN1S(=O)(=O)c1ccc(F)cc1)C(=O)NC1CCCC1 (stereo not given)	i	i	i	i	i	i	i	i
SMILES	RGS4 inh	MrgX1 antag	RGS4 act	MrgX1 allo act	MrgX1 agonist	RGS4 inh valid	M3R Ca ctr	M3R basal Ca ctr
CCn1c(=O)c2cc(C(=O)N(C)c3cc(C)ccc3OC)sc2c2ccccc21	6.05*	i	i	i	i	30.5%*	59.5%*	i
Cc1c(/C=N/NC(=O)CNc2ccccc2)c2ccccn2c1C(=O)c1ccncc1	i	i	i	i	i	i	i	i
Cc1cccc(Nc2c([N+](=O)[O-])ccc3nonc23)c1	i	i	i	i	i	·	·	·
O=C(Nc1ccc2ccccc2c1)C(=O)C1C(=O)Nc2ccccc21 (stereo not given)	8.12*	i	i	6.87*	i	12.0%*	i	i
CC(C)c1nnc(NC(=O)c2sc3ccccc3c2Cl)s1	4.78*	i	i	i	i	i	i	i
CC(C)(C)Sc1ccc(/C=N/O)cc1[N+](=O)[O-]	6.81*	i	i	i	i	10.0%*	i	i
Oc1ccc(C2Nc3cccc4cccc(c34)N2)c(O)c1	7.71*	i	i	i	i	9.5%*	i	i
CCOC(=O)[C@@H]1[C@H]2COc3ccccc3[C@H]2N2C(=O)N(c3cccc(F)c3)C(=O)[C@]12C	i	i	i	i	i	i	i	i
CC1CCC2(CC1)NC(=O)N(CC(=O)Nc1cccc(S(=O)(=O)N3CCOCC3)c1)C2=O (stereo not given)	i	i	i	i	i	·	·	·
COc1ccc2[nH]c(=O)c(CN(Cc3ccccc3)Cc3nnnn3CC3CCCO3)cc2c1 (stereo not given)	i	i	i	i	i	·	·	·
COc1cc(C(=O)NCCC(=O)NC(C)CCc2ccccc2)cc(OC)c1OC (stereo not given)	i	i	i	i	i	·	·	·
COc1ccc(-c2cc(=O)oc3c(C)c(O)ccc23)cc1	i	i	i	i	i	·	·	·
CCOCCCNC1=C(Cl)C(=O)c2ccccc2C1=O	5.55*	i	i	i	i	30.0%*	i	i
COc1ccc(OC)c(-c2nc3cc4ccccc4cc3nc2-c2ccccc2)c1	6.77*	i	i	i	i	14.0%*	i	93.5%*
O=C(O)/C=C/c1ccc(-n2ccnc2)cc1	i	i	i	i	i	·	·	·
O=C(CC1Nc2cccc3cccc(c23)NC1=O)Nc1ccc(F)cc1 (stereo not given)	5.33*	i	i	i	i	34.0%*	i	i
COc1ccc(-c2nc3ccccc3c(=O)n2CCOc2ccc(C)cc2C)cc1	i	i	i	i	i	·	·	·
COc1ccc(-c2csc(Nc3ccc(S(=O)(=O)Nc4cc(C)on4)cc3)n2)cc1	14.5*	i	i	i	i	30.5%*	36.5%*	i

Compound activity: PubChem BioAssay, Johns Hopkins Ion Channel Center
